Source: PubChem
GPR7 antag: blocks human GPR7 receptor signaling; P48145; GPR7-expressing cells, fluorescence antagonist assay; inhibition, % at 4.4 µM; 1.1% of 290,000 active; AID 1861; in the data active = inhibition above about 16%, passing the limit was not always enough;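 also: cells stimulated with the agonist NPW; 0% = agonist with vehicle and 100% = vehicle without agonist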
Target sequence (P48145 whole entry, looked up): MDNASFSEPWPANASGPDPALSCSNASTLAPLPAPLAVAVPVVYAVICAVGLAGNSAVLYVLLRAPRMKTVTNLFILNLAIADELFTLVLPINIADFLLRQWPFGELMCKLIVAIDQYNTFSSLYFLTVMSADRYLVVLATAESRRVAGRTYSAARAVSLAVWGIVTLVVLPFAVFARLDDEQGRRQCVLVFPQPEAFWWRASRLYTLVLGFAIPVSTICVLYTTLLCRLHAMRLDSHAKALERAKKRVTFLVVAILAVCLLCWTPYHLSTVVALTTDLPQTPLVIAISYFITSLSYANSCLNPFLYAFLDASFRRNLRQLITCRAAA
CHO parental Ca: counter-screen for OX1R antagonists: effect in parental CHO cells; inhibition, % at 5.6 µM; parental CHO-K1, ATP-induced calcium, Fluo-8 fluorescence; 0.63% of 330,000 active;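 active = inhibition above that plate's mean sample inhibition plus 3 SD, cut at about 26% in these data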;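 also: 0% = ATP-challenged DMSO wells and 100% = DMSO wells without ATP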
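Test system: untransfected parental CHO cell line; also added: ATP stimulus; dosing: 5.6 µM, single dose; signal: calcium-sensitive Fluo-8 fluorescence; measure: percent inhibition of ATP-evoked calcium rise, normalized to controls; benchmarks: low control ATP plus DMSO, high control DMSO only; replication: one well per compound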
GalR3 antag: blocks the human galanin receptor 3; 0.44% of 360,000 active; AID 651719; inhibition, % at 3 µM; HEK293 GalR3-CNG cAMP membrane potential fluorescence; galR3 body fused to GalR1 C-terminus;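 active = inhibition above the screen-wide average plus 3 SD, cut at about 13% in these data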;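 also: forskolin and galanin both at EC90 stimulate the cells; cAMP rise reported by CNG channel membrane potential dye signal; 0% = forskolin plus galanin with DMSO and 100% = forskolin alone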
Target sequence (O60755 1-299 limits assumed): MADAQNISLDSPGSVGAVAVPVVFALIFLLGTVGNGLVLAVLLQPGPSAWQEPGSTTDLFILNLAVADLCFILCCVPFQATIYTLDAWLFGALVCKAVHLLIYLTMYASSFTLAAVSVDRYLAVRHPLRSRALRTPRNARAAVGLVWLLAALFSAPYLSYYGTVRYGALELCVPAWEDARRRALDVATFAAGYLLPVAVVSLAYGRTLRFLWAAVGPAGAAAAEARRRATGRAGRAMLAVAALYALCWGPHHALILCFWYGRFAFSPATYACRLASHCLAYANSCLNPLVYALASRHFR
OX1R antag-1: human HCRTR1 antagonism; 0.43% of 330,000 active; AID 434989; inhibition, % at 5 µM; CHO/OX1R cells, Fluo-8 calcium fluorescence, orexin A; O43613;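 active = inhibition above its plate's threshold, mean inhibition of all tested compounds on the plate plus 3 SD, cut at about 37% in these data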;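 also: 0% = orexin A challenge wells and 100% = SB-334867-A antagonist wells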
OX1R antag-2: blocks the human orexin 1 receptor. O43613. OX1R-expressing cells, FRET antagonist read-out. inhibition, % at 6.6 µM. 1.8% of 330,000 active. AID 485270; in the data active = inhibition mostly above about 38%, no sharp cut-off; inactive = mostly below about 40%;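 also: 0% = agonist challenge alone and 100% = reference antagonist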
GPR7 antag conf: confirmation of human GPR7 antagonists | shares compounds with GPR7 antag | GPR7-expressing cells, calcium fluorescence antagonist mode | inhibition, % at 4.4 µM | 52% of 2,400 active; in the data active = inhibition above about 24%;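 also: stimulated with the GPR7 agonist NPW; 0% = agonist plus vehicle and 100% = vehicle alone without agonist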
MCHR1 antagonist: MCHR1 (human) antagonism in GPR7 counter-screen | AID 2148 | inhibition, % at 4.4 µM | shares compounds with GPR7 antag | 62% of 2,400 active | MCHR1-expressing cells, fluorescence antagonist assay; in the data active = inhibition above about 22%;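 also: 0% = vehicle with agonist and 100% = vehicle without agonist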
The depositor's hits bear a star; · = no result given. The list is not random: actives were taken first. Their share in the collection is about 3.1%.

SMILES | GPR7 antag | CHO parental Ca | GalR3 antag | OX1R antag-1 | OX1R antag-2 | GPR7 antag conf | MCHR1 antagonist
COC(=O)C1=C(C)N(Cc2ccccc2C(F)(F)F)C(=NCc2ccc(OC)cc2)NC1c1ccc(Cl)cc1 (configuration not stated) | · | · | -6 | · | · | · | ·
Cc1cc2oc(=O)ccc2cc1[N+](=O)[O-] | 1 | -8 | -5 | -16 | 15 | · | ·
CNC(=O)COC(=O)/C=C/c1ccco1 | 1 | -13 | 0 | -19 | 10 | · | ·
O=C(OCC(=O)N1CCN(S(=O)(=O)c2ccccc2)CC1)c1ccc([N+](=O)[O-])o1 | 29* | -9 | 5 | 0 | 63 | -5 | -1
Cc1cccc(C)c1NC(=O)C1(C)CSCC(=O)N1CC(C)C (configuration not stated) | · | · | -7 | · | · | · | ·
C[C@@H]1CN([C@@H](C)CO)C(=O)CCCn2cc(nn2)CO[C@H]1CN(C)C(=O)Nc1ccc(C(C)(C)C)cc1 | · | · | -2 | · | · | · | ·
Cc1ccc(C2CC(c3ccccc3C)n3nc(N)nc3N2)cc1 (configuration not stated) | 26* | -5 | -2 | 3 | 11 | 12 | 3
CCc1ccc([C@H]2[C@@H]3C(=O)C[C@@H]4C(=O)N(C5CCCCC5)C(=O)[C@@H]4[C@@H]3CN2S(=O)(=O)c2ccc(C)cc2)cc1 | · | · | -8 | · | · | · | ·
Cc1ccc2oc(=O)c3cc(C(=O)NCCCN4CCC(C)CC4)sc3c2c1 | · | · | 2 | · | · | · | ·
COc1cccc(-c2cnc(C(O)c3ccc(C)cc3C)[nH]2)c1 (configuration not stated) | · | · | -5 | · | · | · | ·
CCOC(=O)c1c(NC(=O)CN2C(=O)NC(C)(c3ccc(OC(F)F)cc3)C2=O)sc(C)c1C (configuration not stated) | 71* | 30 | -1 | 26 | -5 | 68* | 86*
CN(C)CCCN(C(=O)CCc1ccccc1)c1nc2ccc(Cl)cc2s1 | 23* | 22 | -18 | 2 | 6 | 73* | 85*
Cc1cccc(N2CCN(C(=O)COc3ccc4ccc(=O)oc4c3)CC2)c1C | 37* | -20 | -4 | -20 | 15 | 45* | 42*
COc1ccccc1Nc1cc2cc(Br)ccc2c(=O)[nH]1 | · | -18 | -2 | 2 | 46 | · | ·
CCCCC[n+]1ccn(C2=C([O-])c3ccccc3C(=O)/C2=N\S(=O)(=O)c2ccc(Cl)cc2)c1 | -9 | -11 | -4 | -21 | 33 | · | ·
Cc1ccc2nc(N(CCN(C)C)C(=O)/C=C/c3cccs3)sc2c1 | 2 | -8 | -6 | 3 | 9 | · | ·
COc1cc(CNC2CCCC2)cc(Cl)c1OCc1ccc(F)cc1 | 26* | -9 | -7 | -5 | 9 | 25* | 22*
COC(=O)[C@]12CCCCC=C1N(Cc1ccccc1)C(=O)[C@H](CC(=O)NCc1cccs1)C2 | · | · | -3 | · | · | · | ·
COc1ccc(C(=O)/C=C/N(C)C)cc1 | 27* | -7 | -4 | -29 | 18 | -3 | -5
CC1(C(=O)NS(=O)(=O)c2ccc(F)cc2F)CCN1C(=O)Cc1cc(F)ccc1F (configuration not stated) | · | · | -7 | · | · | · | ·
O=C1NC(=S)S/C1=C/c1ccc(OC(=O)c2ccco2)cc1 | 28* | -10 | -6 | -4 | 52 | 16 | 23*
CN(C)CCN(C(=O)/C=C/c1cccs1)c1nc2ccc(Br)cc2s1 | 25* | -11 | 2 | 12 | 7 | 59* | 68*
Cc1c(CCOC(=O)c2ccc(N3CCOCC3)c([N+](=O)[O-])c2)sc[n+]1CC#N | -10 | -11 | 2 | -20 | 28 | · | ·
O=C(NC1CCCCC1)C(c1cccs1)N(Cc1cccs1)C(=O)c1cccs1 (configuration not stated) | 32* | -13 | -9 | -3 | 31 | 31* | 42*
C(=C\c1ccccc1)/CSc1nnc(-c2ccccc2)n1Cc1ccco1 | 32* | -8 | -5 | 4 | 9 | 41* | 64*
SMILES | GPR7 antag | CHO parental Ca | GalR3 antag | OX1R antag-1 | OX1R antag-2 | GPR7 antag conf | MCHR1 antagonist
CNC[C@H](Cc1ccccc1)NC[C@@H](Cc1cccc2ccccc12)NCCc1ccc(C)cc1 | 43* | 23 | -2 | 25 | 19 | 67* | 76*
CC1CN(C(=O)CCC(=O)NCc2ccc(F)cc2)c2ccccc2S1 (configuration not stated) | 28* | -11 | · | -35 | 4 | -5 | 11
O=C(c1cc(-c2cccnc2)nc2ccccc12)N1CCCc2ccccc21 | 24* | -14 | -8 | -44 | 15 | 5 | 23*
O=C(Cc1cccs1)N(Cc1ccco1)C1(C(=O)NC2CCCCC2)CCCCC1 | 44* | -2 | -9 | -32 | 15 | 47* | 52*
Cc1cc(NC(=O)CN2C(=O)NC(C)(c3ccc(OC(F)F)cc3)C2=O)no1 (configuration not stated) | 50* | -7 | 1 | 0 | -3 | 51* | 48*
O=[N+]([O-])c1ccc(S(=O)(=O)NCCCc2ccccc2)cc1 | · | -16 | -2 | -20 | 0 | · | ·
N=c1n(CCN2CCCCC2)c2ccccc2n1CC(O)COc1ccccc1 (configuration not stated) | 40* | -10 | -9 | -23 | 5 | 40* | 23*
COc1ccccc1N1CCN(C(=O)/C=C/c2ccc(C)cc2)CC1 | 1 | -14 | -7 | -9 | 15 | · | ·
O=C(Nc1ccc(S(=O)(=O)N2CCCCC2)cc1)c1ccncc1 | 14 | -1 | -2 | -2 | 16 | · | ·
O=C(CSc1ccccc1)Nc1ccc2c(c1)C(=O)NC2=O | 27* | 8 | -8 | 14 | 19 | 37* | 36*
CCOc1ccc(N(CC(=O)Nc2c(C)n(C)n(-c3ccccc3)c2=O)S(=O)(=O)c2ccc(F)cc2)cc1 | -10 | · | -3 | · | · | · | ·
Cc1cc2nc(-c3ccc(SCc4ccc(C#N)cc4)nc3)[nH]c2cc1C | 33* | 5 | -2 | 3 | 53 | 55* | 66*
Cc1ccc(S(=O)(=O)NN=C2CCCc3ccccc32)cc1 | · | · | -9 | · | · | · | ·
COc1ccc(NC(=O)CCS(=O)(=O)c2ccccc2Cl)cc1S(=O)(=O)Nc1ccc(Cl)cc1 | 25* | -10 | -6 | 0 | 15 | 23 | 25*
Cc1ccc(S(=O)(=O)N2CCOCC2)cc1NC(=O)CN1CCC(Cc2ccccc2)CC1 | 37* | -23 | -5 | -23 | 18 | 25* | 38*
COc1ccc(NS(=O)(=O)c2ccc(-c3coc(C)n3)cc2)cc1 | -3 | 11 | -7 | 15 | 20 | · | ·
N#Cc1ccccc1CSc1ccc(-c2nc3ccccc3[nH]2)cn1 | 31* | 0 | -8 | 13 | 32 | 5 | 74*
COc1ccccc1OCC(=O)NNC(=O)C1CCN(c2ncnc3sc(C)c(C)c23)CC1 | · | -18 | -5 | -4 | 9 | · | ·
CCOC(=O)Nc1cc(=O)c2ccccc2o1 | 21* | -4 | -6 | 0 | 3 | 3 | 19
Cc1ccccc1Cn1c(=N)n(CC(O)c2ccco2)c2ccccc21 (configuration not stated) | 14 | -21 | -3 | -24 | 18 | · | ·
O/N=C/c1cccc[n+]1CCCCCC[n+]1ccccc1/C=N/O | 1 | · | -3 | · | · | · | ·
